What was measured:
[1] = melting temperature; fluorescence melt of hairpins on a sequencing array, two-state fit, raised by 9.35 °C to match UV melts; details: sodium 0.088 M
In short: (§1)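 On a sequenced MiSeq flow cell, library hairpins with annealed Cy3 and quencher oligos were imaged for Cy3 fluorescence in 2.5 °C steps up to 60 °C, in 50 mM Na-HEPES pH 8.0, 25 mM NaCl. Normalisation used pre-quench Cy3 and control constructs. Bootstrapped two-state fits gave melting temperature and folding enthalpy, combined by inverse variance across four replicates and with fitted temperatures raised by 9.35 °C to match UV melts.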

[2] = folding enthalpy; higher = less favourable; fluorescence melt of hairpins on a sequencing array, two-state fit; details: sodium 0.088 M
In short: as §1

GAGTTCGAAAGAACTC ((((((....))))))
Tm [1]: 66.2 °C
folding enthalpy [2]: -38 kcal/mol

GCTGTTACGAAAGTAAGC (((..(((....))))))
Tm [1]: 37.8 °C
folding enthalpy [2]: -21.1 kcal/mol

GCTGAGCGAAAGCTTAGC (((.(((....))).)))
Tm [1]: 57.4 °C
folding enthalpy [2]: -50.4 kcal/mol

GCTCCGCGAAAGCGAGC (((.(((....))))))
Tm [1]: 61.7 °C
folding enthalpy [2]: -20.6 kcal/mol

GCATCGGGAAACTGATGC (((((.(....).)))))
Tm [1]: 55.7 °C
folding enthalpy [2]: -37.2 kcal/mol

GTCTCTGCGAAAGCAGAC (((..(((....))))))
Tm [1]: 34.3 °C
folding enthalpy [2]: -8.28 kcal/mol

GATCAACTGATTGATC ((((((....))))))
Tm [1]: 42.7 °C
folding enthalpy [2]: -32.3 kcal/mol

GTCGGAGGAAACTCCAAC ((.((((....)))).))
Tm [1]: 35.5 °C
folding enthalpy [2]: -22.7 kcal/mol

CGTGCCGGAAACGGAACG (((.(((....))).)))
Tm [1]: 55.9 °C
folding enthalpy [2]: -37.7 kcal/mol

GATCAAGCATTTGATC ((((((....))))))
Tm [1]: 51 °C
folding enthalpy [2]: -32.7 kcal/mol

GCGTATGGAAACATATGC ((.((((....)))).))
Tm [1]: 47.8 °C
folding enthalpy [2]: -46.8 kcal/mol

GGGAGGTCGAAAGACCCC (((..(((....))))))
Tm [1]: 54.5 °C
folding enthalpy [2]: -14.4 kcal/mol

GATCTGCACACAGATC ((((((....))))))
Tm [1]: 51.6 °C
folding enthalpy [2]: -43.9 kcal/mol

CGCAAGAAATTGCG (((((....)))))
Tm [1]: 53.3 °C
folding enthalpy [2]: -29.6 kcal/mol

GCGAAGCGAAAGCCTTGC ((.(.((....)).).))
Tm [1]: 36.3 °C
folding enthalpy [2]: -7.85 kcal/mol

GCATAACCGAAAGGTTGC (((..(((....))))))
Tm [1]: 46.6 °C
folding enthalpy [2]: -15.4 kcal/mol

GATACGGAAACGTATC ((((((....))))))
Tm [1]: 54 °C
folding enthalpy [2]: -43.6 kcal/mol

GCCCGTCGAAAGACAGGC (((.(((....))).)))
Tm [1]: 55.3 °C
folding enthalpy [2]: -39 kcal/mol

GGAGTCGGAAACGGCTTC (.((.((....)).)).)
Tm [1]: 44.3 °C
folding enthalpy [2]: -21.7 kcal/mol

GAAGTCCGAAAGGATTTC (((.(((....))).)))
Tm [1]: 50.2 °C
folding enthalpy [2]: -31.6 kcal/mol

GGGATACGAAAGTAGCCC (((.(((....))).)))
Tm [1]: 63.1 °C
folding enthalpy [2]: -43.9 kcal/mol

Reference: the array DNA melting data of Ke et al. (doi:10.1101/2024.01.08.574731)
